# Test results published in ChEMBL document CHEMBL3400019, “Pheophorbide-a conjugates with cancer-targeting moieties for targeted photodynamic cancer therapy” (Bioorg Med Chem, 2015).
# Active and inactive are the calls of the source. No cut-off for these calls is given here. Residues, ends and D or L forms follow the SMILES beside them.
# Tests used:
# [1] = test system: MCF7; assay: Phototoxicity against human MCF7 cells overexpressing LHRH receptor at 0.1 to 2 uM incubated for 2 hrs followed by 1.25 J/cm'2 light irradiation from red light emitting diode for 24 hrs by MTT assay; assay type: functional, cell-based
# Method in brief: (§1)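 Cells seeded at 1 × 10^5 cells/mL overnight, PBS-washed, incubated 2 h in serum-free medium with photosensitizer (from 1 mM DMSO stock); medium removed, irradiated 1.25 J/cm2 red LED (613–645 nm). After 24 h, MTT (5 mg/mL stock) 3 h at 37 °C, formazan dissolved in 0.04 M HCl/isopropanol, OD 570 nm; background-subtracted, % of control; mean ± SD, three experiments.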
# [2] = test system: SK-OV-3; assay: Phototoxicity against LHRH receptor-negative human SKOV3 cells at 0.1 to 2 uM incubated for 2 hrs followed by 1.25 J/cm'2 light irradiation from red light emitting diode for 24 hrs by MTT assay; assay type: functional, cell-based; method in brief: as §1
# [3] = Cellular uptake in human U87MG cells overexpressing alphaVbeta3 at 2 uM after 1 hr by confocal microscopy; assay type: ADME, cell-based; conditions: u-87mg atcc
# Method in brief: (§2)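 Cells plated on slide dishes overnight (A549 in DMEM, others in RPMI 1640, 10% FBS, 37 °C, 5% CO2); conjugate added to medium at 2 µM, incubated (time per line), washed three times with PBS, imaged by confocal microscopy; excitation 440 nm, emission 655–755 nm.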
# [4] = test system: A549; assay: Cellular uptake in alphaVbeta3-negative human A549 cells at 2 uM after 1 hr by confocal microscopy; assay type: ADME, cell-based; conditions: a549, 1 h; method in brief: as §2
# [5] = test system: U-87MG ATCC; assay: Phototoxicity against human U87MG cells overexpressing alphaVbeta3 at 0.1 to 2 uM incubated for 2 hrs followed by 1.25 J/cm'2 light irradiation from red light emitting diode for 24 hrs by MTT assay; assay type: functional, cell-based; method in brief: as §1
# [6] = test system: A549; assay: Phototoxicity against alphaVbeta3-negative human A549 cells at 0.1 to 2 uM incubated for 2 hrs followed by 1.25 J/cm'2 light irradiation from red light emitting diode for 24 hrs by MTT assay; assay type: functional, cell-based; method in brief: as §1
# [7] = test system: FaDu; assay: Cellular uptake in human FADU cells overexpressing alphaVbeta6 at 2 uM after 1 hr by confocal microscopy; assay type: ADME, cell-based; method in brief: as §2
# [8] = test system: A549; assay: Cellular uptake in alphaVbeta6-negative human A549 cells at 2 uM after 1 hr by confocal microscopy; assay type: ADME, cell-based; conditions: a549, 1 h; method in brief: as §2
# [9] = test system: FaDu; assay: Phototoxicity against human FADU cells overexpressing alphaVbeta6 at 0.1 to 2 uM incubated for 2 hrs followed by 1.25 J/cm'2 light irradiation from red light emitting diode for 24 hrs by MTT assay; assay type: functional, cell-based; method in brief: as §1
# [10] = test system: A549; assay: Phototoxicity against alphaVbeta6-negative human A549 cells at 0.1 to 2 uM incubated for 2 hrs followed by 1.25 J/cm'2 light irradiation from red light emitting diode for 24 hrs by MTT assay; assay type: functional, cell-based; method in brief: as §1
# [11] = test system: FaDu; assay: Induction of apoptosis in human FADU cells overexpressing alphaVbeta6 assessed as increase in apoptotic cell death incubated for 1 hr prior to 1.25 J/cm'2 light irradiation from red light emitting diode measured after 24 hrs by Annexin V-FITC/propidium iodide staining-based flow cytometry relative to control; assay type: functional
# Method in brief: (§3)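 Cells seeded 5 × 10^5 per plate and given photodynamic treatment as in the viability assay: conjugate in serum-free medium, then red LED light (613–645 nm) at 1.25 J/cm2. Harvested 24 h later and washed in cold PBS. Stained 15 min at rt with saturating Annexin V-FITC and PI in HEPES binding buffer (10 mM HEPES, 140 mM NaCl, 2.5 mM CaCl2, pH 7.4). Read by flow cytometry against control.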
# [12] = test system: A549; assay: Induction of apoptosis in alphaVbeta6-negative human A549 cells assessed as increase in apoptotic cell death incubated for 1 hr prior to 1.25 J/cm'2 light irradiation from red light emitting diode measured after 24 hrs by Annexin V-FITC/propidium iodide staining-based flow cytometry relative to control; assay type: functional; method in brief: as §3
# [13] = test system: FaDu; assay: Induction of apoptosis in human FADU cells overexpressing alphaVbeta6 assessed as decrease in cell density at 1 uM incubated for 1 hr prior to 1.25 J/cm'2 light irradiation from red light emitting diode measured after 24 hrs by DAPI staining-based conventional fluorescence microscopy relative to control; assay type: functional
# [14] = test system: FaDu; assay: (§4) Induction of apoptosis in human FADU cells overexpressing alphaVbeta6 assessed as cell rounding at 1 uM incubated for 1 hr prior to 1.25 J/cm'2 light irradiation from red light emitting diode measured after 24 hrs by DAPI staining-based conventional fluorescence microscopy relative to control; assay type: functional
# [15] = test system: FaDu; assay: Induction of apoptosis in human FADU cells overexpressing alphaVbeta6 assessed as cellular shrinkage at 1 uM incubated for 1 hr prior to 1.25 J/cm'2 light irradiation from red light emitting diode measured after 24 hrs by DAPI staining-based conventional fluorescence microscopy relative to control; assay type: functional, cell-based
# [16] = test system: FaDu; assay: as §4, with “condensation and the fragmentation of nuclear structure” for “cell rounding”; assay type: functional, cell-based
# Method in brief: (§5)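 A549 and FaDu seeded 5 × 10^5 cells/well, PDT (1 h conjugate, 1.25 J/cm2 red LED, 613–645 nm), 24 h; fixed in 4% paraformaldehyde, stained with 1 µg/mL DAPI 5 min dark at rt, washed ice-cold PBS, nuclear chromatin changes viewed by fluorescence microscopy (×400).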
# [17] = test system: A549; assay: Induction of apoptosis in alphaVbeta6-negative human A549 cells assessed as decrease in cell density at 1 uM incubated for 1 hr prior to 1.25 J/cm'2 light irradiation from red light emitting diode measured after 24 hrs by DAPI staining-based conventional fluorescence microscopy relative to control; assay type: functional
# [18] = test system: A549; assay: (§6) Induction of apoptosis in alphaVbeta6-negative human A549 cells assessed as cell rounding at 1 uM incubated for 1 hr prior to 1.25 J/cm'2 light irradiation from red light emitting diode measured after 24 hrs by DAPI staining-based conventional fluorescence microscopy relative to control; assay type: functional
# [19] = test system: A549; assay: Induction of apoptosis in alphaVbeta6-negative human A549 cells assessed as cellular shrinkage at 1 uM incubated for 1 hr prior to 1.25 J/cm'2 light irradiation from red light emitting diode measured after 24 hrs by DAPI staining-based conventional fluorescence microscopy relative to control; assay type: functional, cell-based
# [20] = test system: A549; assay: as §6, with “condensation and the fragmentation of nuclear structure” for “cell rounding”; assay type: functional, cell-based; method in brief: as §5
# [21] = test system: FaDu; assay: Induction of apoptosis in human FADU cells overexpressing alphaVbeta6 assessed as PARP cleavage at 0.1 to 1 uM incubated for 1 hr prior to 1.25 J/cm'2 light irradiation from red light emitting diode measured after 24 hrs by Western blotting analysis relative to control; assay type: functional, cell-based
# Method in brief: (§7)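 A549 and FaDu seeded 2 × 10^5 cells/well, given PDT (1 h conjugate, 1.25 J/cm2 red LED, 613–645 nm, 35 mW/cm2 at 635 nm peak), then 24 h incubation; lysed, equal protein by SDS–PAGE, PVDF transfer, antibody immunoblot for PARP cleavage, procaspase-3, Bcl-2, Bax.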
# [22] = test system: A549; assay: Induction of apoptosis in alphaVbeta6-negative human A549 cells assessed as PARP cleavage at 0.1 to 1 uM incubated for 1 hr prior to 1.25 J/cm'2 light irradiation from red light emitting diode measured after 24 hrs by Western blotting analysis relative to control; assay type: functional, cell-based; method in brief: as §7
# [23] = test system: FaDu; assay: Induction of apoptosis in human FADU cells overexpressing alphaVbeta6 assessed as reduction in Bcl-2 expression at 0.1 to 1 uM incubated for 1 hr prior to 1.25 J/cm'2 light irradiation from red light emitting diode measured after 24 hrs by Western blotting analysis relative to control; assay type: functional, cell-based; method in brief: as §7
# [24] = test system: FaDu; assay: Induction of apoptosis in human FADU cells overexpressing alphaVbeta6 assessed as increase in Bax expression at 0.1 to 1 uM incubated for 1 hr prior to 1.25 J/cm'2 light irradiation from red light emitting diode measured after 24 hrs by Western blotting analysis relative to control; assay type: functional, cell-based; method in brief: as §7
# [25] = test system: FaDu; assay: Induction of apoptosis in human FADU cells overexpressing alphaVbeta6 assessed as decrease in procaspase-3 expression at 0.1 to 1 uM incubated for 1 hr prior to 1.25 J/cm'2 light irradiation from red light emitting diode measured after 24 hrs by Western blotting analysis relative to control
# [26] = test system: MCF7; assay: Cellular uptake in human MCF7 cells overexpressing LHRH receptor at 2 uM after 1.5 hrs by confocal microscopy; assay type: ADME, cell-based; conditions: mcf7, 1.5 h; method in brief: as §2
# [27] = Cellular uptake in LHRH receptor-negative human SKOV3 cells at 2 uM after 1.5 hr by confocal microscopy; conditions: sk-ov-3, 1.5 h
# [28] = Cellular uptake in human KB cells overexpressing folate receptor at 2 uM after 1 hr by confocal microscopy; assay type: ADME, cell-based; conditions: 0.5 h, in the assay text read “after 0.5 hr” for “after 1 hr”; method in brief: as §2
# [29] = test system: A549; assay: Cellular uptake in folate receptor-negative human A549 cells at 2 uM after 1 hr by confocal microscopy; assay type: ADME, cell-based; conditions: a549, 0.5 h, in the assay text read “after 0.5 hr” for “after 1 hr”; method in brief: as §2
# [30] = test system: KB; assay: Phototoxicity against human KB cells overexpressing folate receptor at 0.1 to 2 uM incubated for 2 hrs followed by 1.25 J/cm'2 light irradiation from red light emitting diode for 24 hrs by MTT assay; assay type: functional, cell-based; method in brief: as §1
# [31] = test system: A549; assay: Phototoxicity against folate receptor-negative human A549 cells at 0.1 to 2 uM incubated for 2 hrs followed by 1.25 J/cm'2 light irradiation from red light emitting diode for 24 hrs by MTT assay; assay type: functional, cell-based; method in brief: as §1
smiles,measurement,setting,value
C=Cc1c(C)c2cc3nc(c4c5[nH]c(cc6nc(cc1[nH]2)C(C)=C6CC)c(C)c5C(=O)[C@@H]4C(=O)OC)[C@@H](CCC(=O)NCCCC(=O)OC[C@H](NC(=O)[C@@H](Cc1c[nH]c2ccccc12)NC(=O)[C@H](Cc1cnc[nH]1)NC(=O)[C@@H]1CCC(=O)N1)C(=O)N[C@@H](Cc1ccc(O)cc1)C(=O)N[C@H](CC(C)C)C(=O)N[C@@H](CC(C)C)C(=O)N[C@@H](CCCNC(=N)N)C(=O)N1CCC[C@H]1C(=O)NCC)[C@@H]3C,Activity,[1],Active
same,Activity,[2],inactive
C=Cc1c(C)c2cc3nc(c4c5[nH]c(cc6nc(cc1[nH]2)C(C)=C6CC)c(C)c5C(=O)[C@@H]4C(=O)OC)[C@@H](CCC(=O)NCCCC(=O)NCCCC[C@H]1NC(=O)[C@@H](Cc2ccccc2)NC(=O)[C@H](CC(=O)O)NC(=O)CNC(=O)[C@H](CCCNC(=N)N)NC1=O)[C@@H]3C,Drug uptake,[3],Active
same,Drug uptake,[4],Not Active
same,Activity,[5],Active
same,Activity,[6],inactive
"[H][C@]12CSSC[C@]([H])(NC1=O)C(=O)N[C@@H](CCCNC(=N)N)C(=O)NCC(=O)N[C@@H](CC(=O)NCCCNC(=O)CC[C@@H]1c3nc(cc4[nH]c(cc5nc(cc6[nH]c7c(c6C)C(=O)[C@H](C(=O)OC)c37)C(CC)=C5C)c(C=C)c4C)[C@H]1C)C(=O)N[C@@H](CC(C)C)C(=O)N[C@@H](C)C(=O)N[C@@H](CO)C(=O)N[C@@H](CC(C)C)C(=O)N2 (HELM PEPTIDE1{R.G.D.L.A.S.L.C.C}|CHEM1{[C=Cc1c(C)c2cc3nc(c4c5[nH]c(cc6nc(cc1[nH]2)C(C)=C6CC)c(C)c5C(=O)[C@@H]4C(=O)OC)[C@@H](CCC(=O)NCCCN[*:1])[C@@H]3C]}$PEPTIDE1,CHEM1,3:R3-1:R1|PEPTIDE1,PEPTIDE1,8:R3-9:R3|PEPTIDE1,PEPTIDE1,1:R1-9:R2$$$V2.0)",Drug uptake,[7],Active
same,Drug uptake,[8],Not Active
same,Activity,[9],Active
same,Activity,[10],inactive
same,Activity,[11],Dose-dependent effect
same,Activity,[11]; record 2,31.4%
same,Activity,[12],19.8%
same,Activity,[13],Active
same,Activity,[14],Active
same,Activity,[15],Active
same,Activity,[16],Active
same,Activity,[17],inactive
same,Activity,[18],inactive
same,Activity,[19],inactive
same,Activity,[20],inactive
same,Activity,[21],Active
same,Activity,[22],inactive
same,Activity,[23],Active
same,Activity,[24],Active
same,Activity,[25],Active
C=Cc1c(C)c2cc3nc(c4c5[nH]c(cc6nc(cc1[nH]2)C(C)=C6CC)c(C)c5C(=O)[C@@H]4C(=O)OC)[C@@H](CCC(=O)NCCCC(=O)OC[C@H](NC(=O)[C@H](Cc1c[nH]c2ccccc12)NC(=O)[C@H](Cc1cnc[nH]1)NC(=O)[C@@H]1CCC(=O)N1)C(=O)N[C@@H](Cc1ccc(O)cc1)C(=O)N[C@H](CC(C)C)C(=O)N[C@@H](CC(C)C)C(=O)N[C@@H](CCCNC(=N)N)C(=O)N1CCC[C@H]1C(=O)NCC)[C@@H]3C,Drug uptake,[26],Active
same,Drug uptake,[27],Not Active
C=Cc1c(C)c2cc3nc(c4c5[nH]c(cc6nc(cc1[nH]2)C(C)=C6CC)c(C)c5C(=O)[C@@H]4C(=O)OC)[C@@H](CCC(=O)NCCOCCOCCNC(=O)CCC(NC(=O)c1ccc(NCc2cnc4nc(N)[nH]c(=O)c4n2)cc1)C(=O)O)[C@@H]3C (some centres not stated),Drug uptake,[28],Active
same,Drug uptake,[29],Not Active
same,Activity,[30],Active
same,Activity,[31],inactive
